Data reported in ChEMBL document CHEMBL1124756, “The discovery of potent nonpeptide angiotensin II receptor antagonists: a new class of potent antihypertensives” (J Med Chem, 1990).

Assays:
Angiotensin II receptor [1] = target: T1, Angiotensin II receptor (Rattus norvegicus, UniProt P29089+P25095+P35351); assay: Inhibitory concentration that gave 50 percent displacement of specific binding of [3H]AII (2 nM) to Angiotensin II receptor; assay type: protein assay
T1 sequence (P29089 whole entry): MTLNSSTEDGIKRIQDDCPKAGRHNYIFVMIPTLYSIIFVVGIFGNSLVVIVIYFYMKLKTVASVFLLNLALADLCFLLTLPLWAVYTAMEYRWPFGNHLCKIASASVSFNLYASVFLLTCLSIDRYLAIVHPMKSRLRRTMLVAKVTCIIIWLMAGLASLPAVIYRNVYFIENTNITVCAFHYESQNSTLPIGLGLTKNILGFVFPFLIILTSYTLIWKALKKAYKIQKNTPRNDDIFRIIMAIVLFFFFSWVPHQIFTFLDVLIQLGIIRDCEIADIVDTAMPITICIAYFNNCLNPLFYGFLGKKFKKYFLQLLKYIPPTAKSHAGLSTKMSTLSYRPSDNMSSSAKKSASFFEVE
T1 sequence (P25095 whole entry): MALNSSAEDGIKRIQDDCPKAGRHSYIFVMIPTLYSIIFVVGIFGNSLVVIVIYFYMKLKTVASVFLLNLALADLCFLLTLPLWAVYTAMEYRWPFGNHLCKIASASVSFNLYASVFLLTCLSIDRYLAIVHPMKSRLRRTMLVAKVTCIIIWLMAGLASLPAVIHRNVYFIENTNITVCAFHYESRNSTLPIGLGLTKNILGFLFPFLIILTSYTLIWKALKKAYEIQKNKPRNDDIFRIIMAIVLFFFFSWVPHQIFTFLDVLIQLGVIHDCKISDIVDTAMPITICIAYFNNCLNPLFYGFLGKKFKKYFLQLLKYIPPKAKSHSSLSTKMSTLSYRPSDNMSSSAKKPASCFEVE
T1 sequence (P35351 whole entry): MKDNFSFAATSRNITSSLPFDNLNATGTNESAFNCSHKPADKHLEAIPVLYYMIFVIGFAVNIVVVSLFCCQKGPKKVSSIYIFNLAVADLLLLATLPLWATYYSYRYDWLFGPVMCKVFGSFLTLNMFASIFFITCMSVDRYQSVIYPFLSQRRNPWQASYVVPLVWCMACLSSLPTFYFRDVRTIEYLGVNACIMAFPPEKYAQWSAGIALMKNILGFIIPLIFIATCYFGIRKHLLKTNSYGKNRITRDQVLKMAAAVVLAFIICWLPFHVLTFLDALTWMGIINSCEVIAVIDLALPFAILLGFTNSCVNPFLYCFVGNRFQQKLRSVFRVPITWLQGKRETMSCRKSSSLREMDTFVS
Procedure, shortened: (§1)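 Rat adrenal cortical microsomes from male Sprague–Dawley rats, resuspended in 50 mM Tris pH 7.2, 5 mM MgCl2, 0.25% BSA. Membranes (0.02–0.03 mg protein) incubated with [3H]AII 2 nM plus varying inhibitor concentrations, 60 min at 25 °C with shaking. Glass-fiber filtration, scintillation counting, duplicates. Nonspecific binding defined with 1 μM unlabeled AII. IC50 taken from linear portion of displacement curve.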

Angiotensin II receptor [2] = target: T1, Angiotensin II receptor; assay: Inhibitory concentration that gave 50 percent displacement of specific binding of [3H]AII (2 nM) to Angiotensin ll receptor; assay type: protein assay; procedure, shortened: as §1
[3] = Dissociation constant (pKa); assay type: physicochemical

| SMILES | IC50 (Angiotensin II receptor [1]) [µM] | IC50 (Angiotensin II receptor [2]) [µM] | pKa [3] |
| --- | --- | --- | --- |
| CCCCc1nc(CC(=O)OC)c(Cl)n1Cc1ccc(NC(=O)c2ccccc2C(=O)O)cc1 | 0.42 | – | – |
| CCCCc1nc(Cl)c(CC(=O)OC)n1Cc1ccc(N2C(=O)c3ccccc3C2=O)cc1 | 3.1 | – | – |
| Cc1nccn1Cc1ccc(NC(=O)c2ccccc2C(=O)O)cc1 | – | 100 | – |
| CCCCCc1nccn1Cc1ccc(NC(=O)c2ccccc2C(=O)O)cc1 | – | 0.24 | – |
| CCCCc1nc(Cl)c(CO)n1Cc1ccc(C=O)cc1 | 28 | – | – |
| CCCCc1nc(Cl)c(CC(=O)OC)n1Cc1ccc(NC(=O)c2cc(Cl)ccc2NS(=O)(=O)C(F)(F)F)cc1 | 5.9 | – | 4.5 |
| CCCCc1nc(Cl)c(CC(=O)OC)n1Cc1ccc(NC(=O)/C=C\C(=O)O)cc1 | 11 | – | – |
| CCCCc1nc(Cl)c(CC(=O)OC)n1Cc1ccc(NCc2ccccc2)cc1 | 40 | – | – |
| CCCCc1nc(Cl)c(CC(=O)OC)n1Cc1ccc(NC(=O)c2cc([N+](=O)[O-])cc([N+](=O)[O-])c2O)cc1 | > 30 | – | 4.3 |
| CCCCc1nc(Cl)c(COC)n1Cc1ccc(N(C)C(=O)c2c(Cl)ccc(Cl)c2C(=O)O)cc1 | 5.7 | – | – |
| O=C(O)c1ccccc1C(=O)Nc1ccc(Cn2c(CCCc3ccccc3)nc(Cl)c2CO)cc1 | 80 | – | – |
| CCCCc1nc(Cl)c(COC)n1Cc1ccc(C(=O)N[C@@H](Cc2ccccc2)C(=O)O)cc1 | 22 | – | – |
| CCCCc1nc(Cl)c(CC(=O)OC)n1Cc1ccccc1NC(=O)c1ccccc1NS(=O)(=O)C(F)(F)F | > 100 | – | – |
| CCCCc1nc(Cl)c(CC(=O)OC)n1Cc1ccc(NC(=O)c2ccc(NS(=O)(=O)C(F)(F)F)cc2)cc1 | 84 | – | – |
| CCCCc1nc(Cl)c(CC(=O)OC)n1Cc1ccc(NC(=O)c2cc3ccccc3cc2C(=O)O)cc1 | 5.8 | – | – |
| O=C(O)c1ccccc1C(=O)Nc1ccc(Cn2ccnc2CC2CCCCC2)cc1 | – | 2.8 | – |
| CCCCc1nc(Cl)c(CC(=O)OC)n1Cc1ccccc1NC(=O)c1ccccc1C(=O)O | 100 | – | – |
| CCCCc1nc(Cl)c(CC(=O)O)n1Cc1ccccc1[N+](=O)[O-] | 15 | – | – |
| CCCCc1nc(Cl)c(COC)n1Cc1ccc(C(=O)N2CCC[C@@H]2C(=O)O)cc1 | 120 | – | – |
| CCCCc1nc(Cl)c(COC)n1Cc1ccc(C(=O)N[C@H](Cc2ccccc2)C(=O)O)cc1 | 6.1 | – | – |
| CCCCc1nc(Cl)c(CC(=O)OC)n1Cc1ccc(NC(=O)c2cc(Br)ccc2NS(=O)(=O)C(F)(F)F)cc1 | 40 | – | 4.5 |
| CCCCc1nc(Cl)c(CC(=O)OC)n1Cc1ccc(NC(=O)c2cccc(C)c2NS(=O)(=O)C(F)(F)F)cc1 | 0.19 | – | 4.5 |
| CCCCCCc1nccn1Cc1ccc(NC(=O)c2ccccc2C(=O)O)cc1 | – | 0.35 | – |

| SMILES | IC50 (Angiotensin II receptor [1]) [µM] | IC50 (Angiotensin II receptor [2]) [µM] | pKa [3] |
| --- | --- | --- | --- |
| CCCCc1nc(Cl)c(CC(=O)OC)n1Cc1ccc(NC(=O)c2cc(C)ccc2NS(=O)(=O)C(F)(F)F)cc1 | 0.81 | – | 4.5 |
| CCCCc1nc(Cl)c(CC(=O)OC)n1Cc1ccc(NC(=O)c2ccccc2-c2ccccc2C(=O)O)cc1 | 0.19 | – | – |
| CCCCc1nc(Cl)c(CC(=O)OC)n1Cc1ccc(NC(=O)C2CCCCC2NS(=O)(=O)C(F)(F)F)cc1 (stereo in doubt; 50) | 3.9 | – | 7.6 |
| CCCCc1nc(Cl)c(CC(=O)OC)n1Cc1ccc(NC(=O)c2c(C)cccc2C(=O)O)cc1 | 0.032 | – | – |
| CCCCc1nc(Cl)c(CC(=O)O)n1Cc1ccc(CC(=O)O)cc1 | 13 | – | – |
| CCCCc1nc(Cl)c(CC(=O)O)n1Cc1ccccc1C(=O)O | 38 | – | – |
| CCCCc1nc(Cl)c(CC(=O)OC)n1Cc1ccc(NC(=O)c2cc(C)ccc2C(=O)O)cc1 | 0.38 | – | – |
| CCCCc1nc(Cl)c(COC(C)=O)n1Cc1ccc(C(=O)O)cc1 | 5.3 | – | – |
| COc1ccc(Cc2nccn2Cc2ccc(NC(=O)c3ccccc3C(=O)O)cc2)cc1 | – | 2.5 | – |
| CCCCc1nc(Cl)c(CC(=O)OC)n1Cc1ccc(N)cc1 | 100 | – | – |
| CCCCc1nc(Cl)c(CC(=O)OC)n1Cc1ccc(NC(=O)c2cc(I)ccc2NS(=O)(=O)C(F)(F)F)cc1 | 3.4 | – | 4.5 |
| CCCCc1nc(Cl)c(CC(=O)OC)n1Cc1ccc(NC(=O)c2ccccc2NS(=O)(=O)C(F)(F)F)cc1 | 0.5 | – | 4.5 |
| CCCCc1nc(Cl)c(COC)n1Cc1ccc(C(=O)Nc2ccccc2-c2nn[nH]n2)cc1 | 0.57 | – | – |
| CCCCc1nc(Cl)c(CC(=O)OC)n1Cc1ccc(NC(=O)c2ccc([N+](=O)[O-])cc2C(=O)O)cc1 | 6.9 | – | – |
| O=C(O)c1ccccc1C(=O)Nc1ccc(Cn2ccnc2CCc2ccccc2)cc1 | – | 9.4 | – |
| CCCCc1nc(Cl)c(CC(=O)O)n1Cc1cccc(C(=O)O)c1 | 100 | – | – |
| CCCCc1nc(Cl)c(CC(=O)OC)n1Cc1ccc(NS(=O)(=O)C(F)(F)F)cc1 | 2.1 | – | 4.5 |
| CCCCc1nc(Cl)c(Cc2nnn[nH]2)n1Cc1ccc(-c2nnn[nH]2)cc1 | 1.2 | – | 4 |
| CCCCc1nccn1Cc1ccc(NC(=O)c2ccccc2C(=O)O)cc1 | – | 0.62 | – |
| CCCCc1nc(Cl)c(CC(=O)OC)n1Cc1ccc(NC(=O)c2cccc([N+](=O)[O-])c2C(=O)O)cc1 | 0.4 | – | – |
| CCCCc1nc(Cl)c(CC(=O)OC)n1Cc1ccc(NC(=O)C(F)(F)F)cc1 | 27 | – | 9.5 |
| CCCCc1nc(Cl)c(COC)n1Cc1ccc(NC(=O)CC(C(=O)O)c2ccccc2)cc1 (configuration not stated) | 2.8 | – | – |
| CCCCc1nc(Cl)c(Cc2nnn[nH]2)n1Cc1cccc(-c2nnn[nH]2)c1 | 3.8 | – | – |

| SMILES | IC50 (Angiotensin II receptor [1]) [µM] | IC50 (Angiotensin II receptor [2]) [µM] | pKa [3] |
| --- | --- | --- | --- |
| CCCCc1nc(Cl)c(COC)n1Cc1ccc(NC(=O)C(CC(=O)O)c2ccccc2)cc1 (configuration not stated) | 7.5 | – | – |
| CCCCc1nc(Cl)c(CO)n1Cc1ccc(/C=N/O)cc1 | > 100 | – | – |
| CCCCc1nc(Cl)c(CC(=O)OC)n1Cc1ccc(NC(=O)c2ccccc2NS(C)(=O)=O)cc1 | 2.3 | – | 8.9 |
| CCCCc1nc(Cl)c(COC)n1Cc1ccc(C(=O)Nc2ccccc2C(=O)O)cc1 | 8 | – | – |
| O=C(O)c1ccccc1C(=O)Nc1ccc(Cn2ccnc2)cc1 | – | 100 | – |
| CCCCc1nc(CC(=O)O)c(Cl)n1Cc1ccc(C(=O)O)cc1 | 19 | – | – |
| CCCCCCCc1nccn1Cc1ccc(NC(=O)c2ccccc2C(=O)O)cc1 | 1.1 | – | – |
| CCCCc1nc(Cl)c(CC(=O)OC)n1Cc1ccc([N+](=O)[O-])cc1 | 100 | – | – |
| CC(C)c1nccn1Cc1ccc(NC(=O)c2ccccc2C(=O)O)cc1 | – | 12 | – |
| CCCCc1nc(Cl)c(CC(=O)OC)n1Cc1ccc(N2C(=O)C(c3ccccc3)=C(c3ccccc3)C2=O)cc1 | > 10 | – | – |
| CCCCc1nc(Cl)c(CO)n1Cc1ccc(OC)cc1 | 100 | – | – |
| CCCCc1nc(Cl)c(CC(=O)OC)n1Cc1ccc(N(Cc2ccccc2)C(=O)c2ccccc2NS(=O)(=O)C(F)(F)F)cc1 | 2.7 | – | 4.5 |
| O=C(O)c1ccccc1C(=O)Nc1ccc(Cn2cncc2CO)cc1 | – | > 100 | – |
| CCCc1nccn1Cc1ccc(NC(=O)c2ccccc2C(=O)O)cc1 | – | 3.7 | – |
| CCCCc1nc(Cl)c(CC(=O)OC)n1Cc1ccc(NC(=O)c2c(OC)cccc2C(=O)O)cc1 | 0.08 | – | – |
| CCCCc1nc(Cl)c(COC)n1Cc1ccc(C(=O)N2CCC[C@H]2C(=O)O)cc1 | 6.4 | – | – |
| CCCCc1nc(Cl)c(CC(=O)OC)n1Cc1ccc(NC(=O)c2cccc(NS(=O)(=O)C(F)(F)F)c2)cc1 | 1.3 | – | – |
| CCCCc1nc(Cl)c(CC(=O)OC)n1Cc1ccc(NC(=O)C2CCCCC2NS(=O)(=O)C(F)(F)F)cc1 (stereo in doubt; 51) | 4.5 | – | 7.6 |
| C1CCC(NC2CCCCC2)CC1.CCCCc1nc(Cl)c(CC(=O)OC)n1Cc1ccc(NC(=O)c2c(Cl)ccc(Cl)c2C(=O)O)cc1 | 0.018 | – | – |
| CCc1nccn1Cc1ccc(NC(=O)c2ccccc2C(=O)O)cc1 | – | 8.5 | – |
| CCCCc1nc(Cl)c(COC)n1Cc1ccc(C(=O)Nc2cccc(C)c2C(=O)O)cc1 | 0.5 | – | – |
| CCCCc1nc(CO)c(Cl)n1Cc1ccc(C(=O)O)cc1 | 100 | – | – |
